In ChEMBL document CHEMBL1122517, “2-Phenylindoles. Relationship between structure, estrogen receptor affinity, and mammary tumor inhibiting activity in the rat” (1984):

Legend:
Rattus norvegicus [1] = species: Rattus norvegicus; test: Percent progressive DMBA-induced mammary carcinoma tumors in rats at 2.8 mg dose; assay type: functional
Outline: (§1)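 Female Sprague-Dawley rats, 50 days old, given a single 20 mg DMBA dose in 1 mL olive oil by gavage. Rats were palpated twice weekly from day 30, and those without tumors by day 70 were discarded. Rats were randomized once tumor area exceeded 140 mm². Drug dose was per kg in olive oil (1 mL/kg) sc, single dose Mon–Thu and double dose Fri. Tumor area (caliper, two perpendicular axes) and body weight were measured twice weekly.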

Rattus norvegicus [2] = species: Rattus norvegicus; test: Change in body weight of DMBA-induced mammary carcinoma tumor bearing rats at 2.8 mg dose; assay type: functional
Outline: (§2)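 DMBA-induced tumor-bearing Sprague-Dawley rats (20 mg DMBA by gavage at 50 days old), randomized when tumor area exceeded 140 mm². Dose per kg was given sc in olive oil, single dose daily Monday to Thursday, double dose Friday. Body weight was measured twice weekly. Read-out was % change in body weight.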

Rattus norvegicus [3] = species: Rattus norvegicus; test: Partial remission (%) of DMBA-induced mammary carcinoma tumors in rats at 2.8 mg dose; assay type: functional; outline: as §1
Rattus norvegicus [4] = species: Rattus norvegicus; test: Formation of new DMBA-induced mammary carcinoma tumors in rats at 2.8 mg dose; assay type: functional
Outline: (§3)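 DMBA-induced tumors in Sprague-Dawley rats, entered when tumor area exceeded 140 mm². Dose per kg was given sc in olive oil, daily Monday to Thursday with a double dose Friday. Tumors were measured by calipers twice weekly. Tumor number was counted at the start of the test. Complete remission meant the tumor was no longer palpable. Partial remission meant reduction to ≤50% of initial size. New tumor appearance was recorded.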

Rattus norvegicus [5] = species: Rattus norvegicus; test: Change in DMBA-induced mammary carcinoma tumor area in rats at 2.8 mg dose; -39-458; assay type: functional
Outline: (§4)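 Female Sprague-Dawley rats got one 20 mg DMBA dose by gavage at 50 days old and were palpated twice weekly from day 30. Rats were randomized once tumor area exceeded 140 mm². Dose (per kg) was given sc in olive oil, once daily Monday to Thursday and doubled on Friday. Tumor area was taken from caliper measurements of two perpendicular axes, twice weekly. Change per animal is given as median % and range.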

Rattus norvegicus [6] = species: Rattus norvegicus; test: Percent unchanged DMBA-induced mammary carcinoma tumors in rats at 2.8 mg dose; assay type: functional; outline: as §1
Rattus norvegicus [7] = species: Rattus norvegicus; test: Number of DMBA-induced mammary carcinoma tumors in rats at 2.8 mg dose; assay type: functional; outline: as §3
[8] = molecular target: T1, Estrogen receptor (Mus musculus) (UniProt O08537+P19785); test: Percentage inhibition of uterotrophic activity at 125 ug dose; assay type: functional
Outline: (§5)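 Antiuterotrophic test in immature 19-day-old female NMRI mice (n=10), dosed sc on 3 consecutive days with 0.4 µg estrone per animal per day plus compound in olive oil. Uterine dry weight/body weight ×100 was read 24 h after the last dose. Inhibition % = 100 − [(E_S,T − E_V)/(E_S − E_V)]×100.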

Rattus norvegicus [9] = species: Rattus norvegicus; test: Change in DMBA-induced mammary carcinoma tumor area in rats at 4 mg dose; assay type: functional; outline: as §4
[10] = molecular target: T1, Estrogen receptor (Mus musculus); test: Uterotrophic activity in mice as uterus dry weight (mg)/body weight (g) *100 at 5 ug dose; assay type: functional, tissue-based
Outline: (§6)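 Immature 19-day-old female NMRI mice, groups of 10. Compound dose per animal in olive oil (50 µL) sc on 3 consecutive days. Mice were killed 24 h after the last injection. Uteri were Bouin-fixed 20 h, cleaned, washed with alcoholic LiCl, and dried at 100 °C for 24 h. Effect = uterine dry weight (mg)/body weight (g) ×100; mean ± SD.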

[11] = molecular target: T1, Estrogen receptor (Mus musculus); test: Percentage inhibition of uterotrophic activity at 1 ug dose; assay type: functional; outline: as §5
[12] = molecular target: T1, Estrogen receptor (Mus musculus); test: Anti-uterotrophic activity in mice as uterus dry weight (mg)/body weight (g) *100 at 25 ug dose; assay type: functional, tissue-based
Outline: (§7)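 Immature female NMRI mice, 19 days old, groups of 10, given sc injections on 3 consecutive days. Each injection held 0.4 μg estrone plus the indole dose per animal, in olive oil (50 μL). Killed 24 h after the last injection. Uteri were fixed in Bouin solution, washed, and dried 24 h at 100 °C. Read-out was uterine dry weight (mg)/body weight (g) × 100, mean ± SD.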

Rattus norvegicus [13] = species: Rattus norvegicus; test: Formation of new DMBA-induced mammary carcinoma tumors in rats at 4 mg dose; assay type: functional; outline: as §3
[14] = molecular target: T1, Estrogen receptor (Mus musculus); test: Anti-uterotrophic activity in mice as uterus dry weight (mg)/body weight (g) *100 at 5 ug dose; assay type: functional, tissue-based; outline: as §7
[15] = molecular target: T1, Estrogen receptor (Mus musculus); test: Uterotrophic activity in mice as uterus dry weight (mg)/body weight (g) *100 at 1 ug dose; assay type: functional, tissue-based; outline: as §6
Rattus norvegicus [16] = species: Rattus norvegicus; test: Percent progressive DMBA-induced mammary carcinoma tumors in rats at 4 mg dose; assay type: functional; outline: as §1
Rattus norvegicus [17] = species: Rattus norvegicus; test: Partial remission (%) of DMBA-induced mammary carcinoma tumors in rats at 4 mg dose; assay type: functional; outline: as §1
Rattus norvegicus [18] = species: Rattus norvegicus; test: Change in body weight of DMBA-induced mammary carcinoma tumor bearing rats at 4 mg dose; assay type: functional; outline: as §2
Rattus norvegicus [19] = species: Rattus norvegicus; test: Number of DMBA-induced mammary carcinoma tumors in rats at 4 mg dose; assay type: functional; outline: as §3
Rattus norvegicus [20] = species: Rattus norvegicus; test: Complete remission (%) of DMBA-induced mammary carcinoma tumors in rats at 4 mg dose; assay type: functional; outline: as §3
[21] = molecular target: T1, Estrogen receptor (Mus musculus); test: Percentage inhibition of uterotrophic activity at 5 ug dose; assay type: functional; outline: as §5
[22] = molecular target: T1, Estrogen receptor (Mus musculus); test: Uterotrophic activity in mice as uterus dry weight (mg)/body weight (g) *100 at 125 ug dose; assay type: functional, tissue-based; outline: as §6
[23] = molecular target: T1, Estrogen receptor (Mus musculus); test: Percentage inhibition of uterotrophic activity at 25 ug dose; assay type: functional; outline: as §5
[24] = molecular target: T1, Estrogen receptor (Mus musculus); test: Anti-uterotrophic activity in mice as uterus dry weight (mg)/body weight (g) *100 at 125 ug dose; assay type: functional, tissue-based; outline: as §7
Rattus norvegicus [25] = species: Rattus norvegicus; test: Percent unchanged DMBA-induced mammary carcinoma tumors in rats at 4 mg dose; assay type: functional; outline: as §1
[26] = molecular target: T1, Estrogen receptor (Mus musculus); test: Uterotrophic activity in mice as uterus dry weight (mg)/body weight (g) *100 at 25 ug dose; assay type: functional, tissue-based; outline: as §6
Rattus norvegicus [27] = species: Rattus norvegicus; test: Change in DMBA-induced mammary carcinoma tumor area in rats at 4 mg dose; -100-47; assay type: functional; outline: as §4
[28] = molecular target: T1, Estrogen receptor (Mus musculus); test: Anti-uterotrophic activity in mice as uterus dry weight (mg)/body weight (g) *100 at 1 ug dose; assay type: functional, tissue-based; outline: as §7

T1 sequence (O08537 whole entry, looked up): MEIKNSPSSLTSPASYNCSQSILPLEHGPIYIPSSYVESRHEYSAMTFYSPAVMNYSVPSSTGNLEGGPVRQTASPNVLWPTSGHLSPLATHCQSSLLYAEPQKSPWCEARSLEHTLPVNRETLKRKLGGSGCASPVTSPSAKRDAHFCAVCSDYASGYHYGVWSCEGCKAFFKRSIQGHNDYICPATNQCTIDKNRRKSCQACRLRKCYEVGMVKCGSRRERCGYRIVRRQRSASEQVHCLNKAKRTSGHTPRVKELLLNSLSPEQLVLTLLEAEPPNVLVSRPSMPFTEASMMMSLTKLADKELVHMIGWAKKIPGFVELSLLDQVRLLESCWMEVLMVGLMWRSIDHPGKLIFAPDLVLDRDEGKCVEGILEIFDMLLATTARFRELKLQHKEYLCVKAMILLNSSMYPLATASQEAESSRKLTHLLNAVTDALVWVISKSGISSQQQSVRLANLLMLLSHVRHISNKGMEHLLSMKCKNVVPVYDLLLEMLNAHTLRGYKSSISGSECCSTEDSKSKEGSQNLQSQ
T1 sequence (P19785 whole entry, looked up): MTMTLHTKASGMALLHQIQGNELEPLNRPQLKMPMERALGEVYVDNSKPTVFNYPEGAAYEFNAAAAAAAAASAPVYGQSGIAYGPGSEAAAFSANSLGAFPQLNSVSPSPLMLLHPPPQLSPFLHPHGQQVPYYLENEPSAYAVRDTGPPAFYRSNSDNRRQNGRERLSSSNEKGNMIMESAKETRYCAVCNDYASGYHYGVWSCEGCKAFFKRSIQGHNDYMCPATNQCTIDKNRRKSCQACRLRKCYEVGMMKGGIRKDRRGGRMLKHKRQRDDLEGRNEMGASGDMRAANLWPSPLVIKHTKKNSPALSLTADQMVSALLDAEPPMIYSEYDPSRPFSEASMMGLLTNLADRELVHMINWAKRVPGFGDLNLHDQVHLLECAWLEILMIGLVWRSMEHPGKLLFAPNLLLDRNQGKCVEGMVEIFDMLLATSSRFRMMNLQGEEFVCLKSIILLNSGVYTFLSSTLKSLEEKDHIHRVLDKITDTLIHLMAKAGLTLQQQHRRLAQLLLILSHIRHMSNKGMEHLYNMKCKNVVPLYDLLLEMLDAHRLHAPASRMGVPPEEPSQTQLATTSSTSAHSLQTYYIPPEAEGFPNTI

In the case of CC/C(=C(\c1ccccc1)c1ccc(OCCN(C)C)cc1)c1ccccc1.O=C(O)CC(O)(CC(=O)O)C(=O)O [TAMOXIFEN CITRATE], the Progressed tumors (Rattus norvegicus [1]) is reported as 53, the “Change of body weight” value (Rattus norvegicus [2]) is reported as 0 and the Partial remission (Rattus norvegicus [3]) is reported as 7%. For the same compound, the New tumors (Rattus norvegicus [4]) was 26, the “Change of tumor area” value (Rattus norvegicus [5]) was -39% and the Static remission (Rattus norvegicus [6]) was 27%. For the same compound, the No. of tumors (Rattus norvegicus [7]) was 34.

For CCc1c(-c2ccc(OC(C)=O)cc2)n(C)c2cc(OC(C)=O)ccc12, the inhibition [8] was 52%, the “Change of tumor area” value (Rattus norvegicus [9]) was -88% and the Uterotrophic effect [10] was 16.2. It also gave an inhibition [11] of 17%, an Anti-uterotrophic effect [12] of 33.5 and a New tumors (Rattus norvegicus [13]) of 10. For the same compound, the Anti-uterotrophic effect [14] was 48.8, the Uterotrophic effect [15] was 13.2 and the Progressed tumors (Rattus norvegicus [16]) was 7%. For the same compound, the Partial remission (Rattus norvegicus [17]) was 29%, the “Change of body weight” value (Rattus norvegicus [18]) was -7% and the No. of tumors (Rattus norvegicus [19]) was 18. It also gave a Complete remission (Rattus norvegicus [20]) of 43%, an inhibition [21] of 14% and a Uterotrophic effect [22] of 30. The inhibition [23] was 56%, the Anti-uterotrophic effect [24] was 34.7 and the Static tumors (Rattus norvegicus [25]) was 21%. The Uterotrophic effect [26] was 20.4, the “Change of tumor area” value (Rattus norvegicus [27]) was -100% and the Anti-uterotrophic effect [28] was 47.6.
